Reference: PMC5900865 (Clinical Pharmacology in Drug Development, 2017)

Experiment: Study 1B multiple-dose pharmacokinetics
Format: in vivo, human
Procedure, shortened: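 Men (5, 10, 20 mg) and women (5, 10 mg) were dosed orally, fed, daily for 12 days. Plasma was sampled on day 1 predose to […]. Urine came from the 5 mg cohort predose days 1–16 then in 24-h intervals, and for 10/20 mg on day 12 at 0–24 h. Analysis was by HPLC-MS/MS and noncompartmental.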

[1] = day 12, female, 5 mg daily, n = 5, mean (SD)
[2] = day 12, female, 10 mg daily, n = 6, mean (SD)
[3] = day 12, male, 5 mg daily, n = 6, mean (SD)
[4] = day 12, male, 10 mg daily, n = 6, mean (SD)
[5] = day 12, male, 20 mg daily, n = 6, mean (SD)

With `Cc1ccc(Sc2ccccc2N2CCNCC2)c(C)c1` [Vortioxetine, 1‐[2‐(2,4‐dimethylphenylsulfanyl)phenyl]piperazine] the “time to reach steady state” value (5‐ and 20‐mg doses in men and 10‐mg dose in women) was “approximately 12 days”, the “steady state of trough plasma concentrations” value (10‐mg dose in men and 5‐mg dose in women) was “did not reach steady state even after 12 days” and the clearance at 12 days (both, human, plasma, oral) was 333 to 867 mL/min. For the same compound, the CL/F (day 1, female, 5 mg daily, fed, n = 5, mean (SD)) was 22.3 (19.6) L/h, the CL/F (day 1, female, 10 mg daily, fed, n = 6, mean (SD)) was 99.3 (104.7) L/h and the CL/F (day 1, male, 5 mg daily, fed, n = 6, mean (SD)) was 30.6 (9.4) L/h. The CL/F (day 1, male, 10 mg daily, fed, n = 6, mean (SD)) was 29.1 (12.0) L/h, the CL/F (day 1, male, 20 mg daily, fed, n = 6, mean (SD)) was 50.4 (17.1) L/h and the CL/F (day 12, female, 5 mg daily, fed, n = 5, mean (SD)) was 20.2 (9.5) L/h. The “R(AUC), cumulative ratio of AUC values” [1] was 6.0 (2.0), the “R(Cmax), cumulative ratio of Cmax values” [1] was 5.0 (1.5) and the CL/F (day 12, female, 10 mg daily, fed, n = 6, mean (SD)) was 69.9 (94.8) L/h. The “R(AUC), cumulative ratio of AUC values” [2] was 5.3 (2.2), the “R(Cmax), cumulative ratio of Cmax values” [2] was 3.9 (1.5) and the CL/F (day 12, male, 5 mg daily, fed, n = 6, mean (SD)) was 33.1 (10.3) L/h. The “R(AUC), cumulative ratio of AUC values” [3] was 5.2 (1.4), the “R(Cmax), cumulative ratio of Cmax values” [3] was 4.4 (1.1) and the CL/F (day 12, male, 10 mg daily, fed, n = 6, mean (SD)) was 23.8 (4.4) L/h. For the same compound, the “R(AUC), cumulative ratio of AUC values” [4] was 6.2 (0.9), the “R(Cmax), cumulative ratio of Cmax values” [4] was 5.1 (0.6) and the CL/F (day 12, male, 20 mg daily, fed, n = 6, mean (SD)) was 51.5 (16.6) L/h. The “R(AUC), cumulative ratio of AUC values” [5] was 3.9 (1.0), the “R(Cmax), cumulative ratio of Cmax values” [5] was 3.2 (0.7) and the AUC(0-t) (female, human, plasma, oral, 5 mg, AUC0–24, day 1, female, 5 mg daily, fed, n = 5, mean (SD)) was 47.1 ng·h/mL. The AUC(0-t) (female, human, plasma, oral, 5 mg, AUC0–24, day 12, female, 5 mg daily, fed, n = 5, mean (SD)) was 284 ng·h/mL, the half-life (female, human, plasma, oral, 5 mg, T1/2, day 1, female, 5 mg daily, fed, n = 5, mean (SD)) was 113 h and the half-life (female, human, plasma, oral, 5 mg, T1/2, day 12, female, 5 mg daily, fed, n = 5, mean (SD)) was 79.8 h. It also gave an AUC(0-t) (female, human, plasma, oral, 10 mg, AUC0–24, day 1, female, 10 mg daily, fed, n = 6, mean (SD)) of 53.3 ng·h/mL, an AUC(0-t) (female, human, plasma, oral, 10 mg, AUC0–24, day 12, female, 10 mg daily, fed, n = 6, mean (SD)) of 295 ng·h/mL and a half-life (female, human, plasma, oral, 10 mg, T1/2, day 1, female, 10 mg daily, fed, n = 6, mean (SD)) of 34.2 h. The half-life (female, human, plasma, oral, 10 mg, T1/2, day 12, female, 10 mg daily, fed, n = 6, mean (SD)) was 58 h, the “average time to reach steady state” value (given a median half‐life of 67 hours) was 14 days and the half-life (human, plasma, oral, median half‐life, as given in the discussion) was 67 h. For the same compound, the AUC(0-t) (male, human, plasma, oral, 5 mg, AUC0–24, day 1, male, 5 mg daily, fed, n = 6, mean (SD)) was 31.6 ng·h/mL, the AUC(0-t) (male, human, plasma, oral, 5 mg, AUC0–24, day 12, male, 5 mg daily, fed, n = 6, mean (SD)) was 163 ng·h/mL and the half-life (male, human, plasma, oral, 5 mg, T1/2, day 1, male, 5 mg daily, fed, n = 6, mean (SD)) was 68 h. For the same compound, the half-life (male, human, plasma, oral, 5 mg, T1/2, day 12, male, 5 mg daily, fed, n = 6, mean (SD)) was 58 h, the AUC(0-t) (male, human, plasma, oral, 10 mg, AUC0–24, day 1, male, 10 mg daily, fed, n = 6, mean (SD)) was 71 ng·h/mL and the AUC(0-t) (male, human, plasma, oral, 10 mg, AUC0–24, day 12, male, 10 mg daily, fed, n = 6, mean (SD)) was 432 ng·h/mL. For the same compound, the half-life (male, human, plasma, oral, 10 mg, T1/2, day 12, male, 10 mg daily, fed, n = 6, mean (SD)) was 65.1 h, the AUC(0-t) (male, human, plasma, oral, 20 mg, AUC0–24, day 1, male, 20 mg daily, fed, n = 6, mean (SD)) was 110 ng·h/mL and the AUC(0-t) (male, human, plasma, oral, 20 mg, AUC0–24, day 12, male, 20 mg daily, fed, n = 6, mean (SD)) was 433 ng·h/mL. For the same compound, the half-life (male, human, plasma, oral, 20 mg, T1/2, day 1, male, 20 mg daily, fed, n = 6, mean (SD)) was 44 h, the half-life (male, human, plasma, oral, 20 mg, T1/2, day 12, male, 20 mg daily, fed, n = 6, mean (SD)) was 56.8 h and the “Fe0–x, fraction excreted (VOR)” value (urine 0 to 24 hours (day 1), female, 5 mg daily, n = 5, mean (SD)) was 0.00 (0.0) %. For the same compound, the “Fe0–x, fraction excreted (VOR)” value (urine 0 to 24 hours (day 1), male, 5 mg daily, n = 6, mean (SD)) was 0.00 (0.0) %, the “Fe0–x, fraction excreted (VOR)” value (urine 0 to 288 hours (day 12), female, 5 mg daily, n = 5, mean (SD)) was 0.0494 (0.087) % and the “Fe0–x, fraction excreted (VOR)” value (urine 0 to 288 hours (day 12), male, 5 mg daily, n = 6, mean (SD)) was 0.0072 (0.018) %.
